Results as given in publication PMC8992017 (Journal of medicinal chemistry, 2019).

Experiments:
NF-κB = NF-κB activation in THP1-Blue NF-κB reporter cells; format: cell-based; details: compound 5 μM + LPS, compared with compound 1
In short: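 THP1-Blue NF-κB cells at 10^5/well in RPMI with 10% FBS, pen/strep and Normocin. Test compound (1 mM DMSO stock) was diluted into LPS medium, giving final 5 μM compound ([…]), with LPS co-added. After 20 h, supernatant SEAP was measured colorimetrically with QuantiBlue at 630 nm. Two-point normalized: reference sulfonamide + LPS = 200%, LPS alone = 100%; mean ± SEM.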

ISRE = ISRE activity in ISRE-bla THP-1 reporter cells; format: cell-based; details: compound 5 μM + IFN-α, compared with compound 1
In short: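 ISRE-bla THP-1 cells at 5×10^4/well in RPMI with 10% dialyzed FBS, 0.1 mM non-essential amino acids, 1 mM pyruvate and pen/strep. Test compound (1 mM DMSO stock) was diluted in IFN-α medium, giving final 5 μM compound ([…]) and final 100 U/mL IFN-α. Incubation 16 h, then CCF4-AM FRET substrate 3 h at RT in the dark. Excitation 405 nm; background-subtracted 465/535 nm emission ratio. Two-point normalized: reference sulfonamide + IFN-α = 200%, IFN-α alone = 100%; mean ± SEM.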

Row | SMILES | NF-κB activity (in words) (NF-κB) | ISRE activity (in words) (ISRE)
1 | C#CCCCN(c1cc(OC)c(Cl)cc1OC)S(=O)(=O)c1ccc(OCC)cc1 [Compound 44, N-(4-chloro-2,5-dimethoxyphenyl)-4-ethoxy-N-(pent-4-yn-1-yl)benzenesulfonamide] | retained activity almost equivalent to that of compound 1 | retained activity almost equivalent to that of compound 1
2 | C#CCOCCOCCOCCN(c1cc(OC)c(Cl)cc1OC)S(=O)(=O)c1ccc(OCC)cc1 [Compound 45, N-(4-chloro-2,5-dimethoxyphenyl)-4-ethoxy-N-(2-(2-(2-(prop-2-yn-1yloxy)ethoxy)ethoxy)ethyl)benzenesulfonamide] | too long to retain activity | too long to retain activity
3 | CCOc1ccc(S(=O)(=O)N(Cc2ccccc2)c2cc(OC)c(Cl)cc2OC)cc1 [Compound 46, N-benzyl-N-(4-chloro-2,5-dimethoxyphenyl)-4-ethoxybenzenesulfonamide] | potent analogs | potent analogs
4 | CCOc1ccc(S(=O)(=O)N(CCc2ccccc2)c2cc(OC)c(Cl)cc2OC)cc1 [Compound 47, N-(4-chloro-2,5-dimethoxyphenyl)-4-ethoxy-N-phenethylbenzenesulfonamide] | potent analogs | potent analogs
5 | CCOC(=O)CN(c1cc(OC)c(Cl)cc1OC)S(=O)(=O)c1ccc(OCC)cc1 [Compound 49, Ethyl N-(4-chloro-2,5-dimethoxyphenyl)-N-((4-ethoxyphenyl)sulfonyl)glycinate] | retained dual NF-κB and ISRE activities | retained dual NF-κB and ISRE activities
6 | CCOC(=O)CCCN(c1cc(OC)c(Cl)cc1OC)S(=O)(=O)c1ccc(OCC)cc1 [Compound 50, Ethyl 4-((N-(4-chloro-2,5-dimethoxyphenyl)-4-ethoxyphenyl)sulfonamido)butanoate] | retained dual NF-κB and ISRE activities | retained dual NF-κB and ISRE activities
7 | CCOc1ccc(S(=O)(=O)N(CCCO)c2cc(OC)c(Cl)cc2OC)cc1 [Compound 51, N-(4-chloro-2,5-dimethoxyphenyl)-4-ethoxy-N-(3-hydroxypropyl)benzenesulfonamide] | retained activity in both the assays | retained activity in both the assays
8 | CCOc1ccc(S(=O)(=O)N(CCCNC(=O)OC(C)(C)C)c2cc(OC)c(Cl)cc2OC)cc1 [Compound 52, tert-Butyl (3-((N-(4-chloro-2,5-dimethoxyphenyl)-4-ethoxyphenyl)sulfonamido)propyl)carbamate] | reduction in activity | reduction in activity
9 | CCOc1ccc(S(=O)(=O)N(CCCC(=O)O)c2cc(OC)c(Cl)cc2OC)cc1 [Compound 53, 4-((N-(4-chloro-2,5-dimethoxyphenyl)-4-ethoxyphenyl)sulfonamido)butanoic acid] | retaining the NF-κB activity | reduction in ISRE activity
10 | CCNC(=O)CCCN(c1cc(OC)c(Cl)cc1OC)S(=O)(=O)c1ccc(OCC)cc1 [Compound 54, 4-((N-(4-chloro-2,5-dimethoxyphenyl)-4-ethoxyphenyl)sulfonamido)-N-ethylbutanamide] | retaining the NF-κB activity | reduction in ISRE activity
11 | CCOc1ccc(S(=O)(=O)N(CCCN)c2cc(OC)c(Cl)cc2OC)cc1.Cl [Compound 55, N-(3-aminopropyl)-N-(4-chloro-2,5-dimethoxyphenyl)-4-ethoxybenzenesulfonamide hydrochloride] | recovered | recovered
